Variants at the floor of the assay were thinned out.
B1: tRNA (parent)
chain: GUUCCGUUGGCGUAAUGGUAACGCGUCUCCCUCCUAAGGAGAAGACUGCGGGUUCGAGUCCCGUACGGAACG

Variants of: B1
Assay: yeast fitness relative to wild type (ratio to wild type); higher = fitter; tRNA-Arg(CCU), competitive growth, 37 C, YPD
Method in brief: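 Variants of the tRNA-Arg(CCU) gene were chemically synthesised with a 3% per-site mutation rate across 69 sites and placed at the native genomic locus in Saccharomyces cerevisiae. Six parallel replicates of the pooled strains were competed in YPD at 37°C for 24 hours, and gene amplicons from the start and end populations were read by 100-nucleotide paired-end sequencing. Darwinian fitness relative to wild type was derived from changes in genotype frequencies. Genotypes required ≥ 100 starting reads, and estimates < 0.5 were set to 0.5.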
Variant GUUCCGUUGGCGUAAUGGUAAGGCGUCUCCCUCCUAAGGAGACGACUGCGGGUUCGAGUCCCGUACGGAACG has a yeast fitness of 0.708.
Work on GUUCCGUUGGCGUAAUGGUAAGGCGUCUCCCUCCUAAGGAGACGAAUGCGGGUUCGAGUCGCGUACGGACCG yielded a yeast fitness of at most 0.5.
Work on GUUCCGUUGGCGUAAUGGUAAGGCGUCUCCCUCCUAAGGAGACGACUGCGGGUUGGAGUCCCGUACGGAACG yielded a yeast fitness of 0.577.
For GUUCCGUUGGCGUAAUGGUAAGGCGUCUCCCUCCUAAGGAGAGGACUGCGGGUUCGAGUCCCGUACGGAACG, the yeast fitness was 0.702.
With GUUCCGUUGGCGUAAUGGUAAGGCGUCUCCCUCCUAAGGAGAUGACUGCGGAUCCUAGUCCCGCACGGAACG the yeast fitness was at most 0.5.
Work on GUUCCGUUGGCGUAAUGGUAAGGCGUCUCCCUCCUAAGGAGAAGCCUGCGGGUUCGAGUCCCGUACGGAACG yielded a yeast fitness of 0.583.
GUUCCGUUGGCGUAAUGGUAAGGCGUCUCCCUCCUAAGGAGAAGCCUGCGGGUUCGUGUCCAGUACGGAACG gave a yeast fitness of 0.716.
Work on GUUCCGUUGGCGUAAUGGUAAGGCGUCUCCCUCCUAAGGAGAAGGUUGCGGGUUCGAGUCCCGUACGGAACG yielded a yeast fitness of 0.644.
In the case of GUUCCGUUGGCGUAAUGGUAAGGCGUCUCCCUCCUAAGGAGAAGGCUGCGGGAUCGAGUCCCGUAGGGAACG, the yeast fitness is reported as 0.565.
Work on GUUCCGUUGGCGUAAUGGUAAGGCGUCUCCCUCCUAAGGAGAAGUCUGCGGGUUCGAGUCCCGUCCGGAACG yielded a yeast fitness of 0.534.
In the case of GUUCCGUUGGCGUAAUGGUAAGGCGUCUCCCUCCUAAGGAGAAGUCUCCGGGUUCGAGUCCCGUACGGAACG, the yeast fitness is reported as 0.511.
Variant GUUCCGUUGGCGUAAUGGUAAGGCGUCUCCCUCCUAAGGAGAAGACUGCGGGUUCGGGUCACGUACGGAACG has a yeast fitness of at most 0.5.
Work on GUUCCGUUGGCGUAAUGGUAAGGCGUCUCCCUCCUAAGGAGAAGACUGCGGGUUCGUGUCCCGUACGGAACG yielded a yeast fitness of 0.619.
GUUCCGUUGGCGUAAUGGUAAGGCGUCUCCCUCCUAAGGAGAAGACUGCGGGUUCGAGUCCCGUCCGGAACG showed a yeast fitness of 0.863.
With GUUCCGUUGGCGUAAUGGUAAGGCGUCUCCCUCCUAAGGAGAAGACUGCGGGUUCGAGUCCCGUACGGGACG the yeast fitness was 0.952.
GUUCCGUUGGCGUAAUGGUAAGGCGUCUCCCUCCUAAGGAGAAGACUGCGGGUUCGAGUCCCGUACGGAGCG showed a yeast fitness of 0.86.
Work on GUUCCGUUGGCGUAAUGGUAAGGAGUCUCCCUCCUAAGGAGAAGACUGCGGGUUCGAGUCCCGUACGGAACG yielded a yeast fitness of 0.673.
GUUCCGUUGGCGUAAUGGUAAGGAGUCUCCCUCCUAAGGAGAACACUGCGAGUUCGACACCCGUACGGAACG showed a yeast fitness of at most 0.5.
GUUCCGUUGGCGUAAUGGUAAGGGGUAUCCCUCCUAAGGAGAAGACUGCGGGUUCGAGUGCCGUACGGAACG showed a yeast fitness of 0.521.
With GUUCCGUUGGCGUAAUGGUAAGGGGUCUUCCUUCUACGGAGAAGACUGCGGAUUCGAGUCCCGUACGGAACG the yeast fitness was 0.625.
Work on GUUCCGUUGGCGUAAUGGUAAGGGGUCUUCCUUCUACGGAGAAGACUGCGGAUUCGAGUCCCGUAUGGAACG yielded a yeast fitness of 0.548.
GUUCCGUUGGCGUAAUGGUAAGGGGUCUCCCUCCUAAGGAGAAGACUGCAGGUUCGAGUCCCGUACGGAACG showed a yeast fitness of 0.694.
Work on GUUCCGUUGGCGUAAUGGUAAGGGGUCUCCCUCCUAAGGAGAAGACUGCAGGUUCGAGUCCCGUAUGGCACG yielded a yeast fitness of at most 0.5.
Variant GUUCCGUUGGCGUAAUGGUAAGGGGUCUCCCACCUAAGGAGAAGACUGCGGGUUCGAGUCCCGUAUGGAACG has a yeast fitness of at most 0.5.
For GUUCCGUUGGCGUAAUGGUAAGGGGUCUCCCUCCUAAGGAGAAGACCGCGGGUUCGAGUCCCGUACGGAACG, the yeast fitness was 0.642.
GUUCCGUUGGCGUAAUGGUAAGGGGUCUCCCUCCUAAGGAGAAGACUGCGGGUACGAGUCCCGUACGGUACG gave a yeast fitness of at most 0.5.
In the case of GUUCCGUUGGCGUAAUGGUAAGGUGUCUCCCUCCUACGGAGAAGACUGCGGGUUCGAGUCCCGUACGGAACG, the yeast fitness is reported as at most 0.5.
Work on GUUCCGUUGGCGUAAUGGUAAGGUGUCUUCCUCCUAAGGAGUAGACUGCGGGUUCGAGUCCCGUACGGAACG yielded a yeast fitness of at most 0.5.
Work on GUUCCGUUGGCGUAAUGGUAAGGUGUCUCCCUCCUAAGGAGAAAACUGCGGGUUCGAGUCCCGUACGGAACG yielded a yeast fitness of 0.555.
In the case of GUUCCGUUGGCGUAAUGGUAAGGUGUCUCCCUCCUAAGGAGAACACUGCGGGUUCGAGUCCCGUACGGAACG, the yeast fitness is reported as 0.59.
With GUUCCGUUGGCGUAAUGGUAAGGUGUCUCCCUCCUAAGGAGAAGACUGCCGGUUCGAGUCCCGUACGGAACG the yeast fitness was at most 0.5.
Variant GUUCCGUUGGCGUAAUGGUAAGGCGUAUCCCUCCUAAGGAGACGACUGCGGGUUCGAGUCCCGUACGGAACG has a yeast fitness of 0.587.
GUUCCGUUGGCGUAAUGGUAAGGCGUGUCCCUCCUAGAGAGAAGACUGCGGGUUCGAGUCCCGUACGGAACG showed a yeast fitness of 0.532.
In the case of GUUCCGUUGGCGUAAUGGUAAGGCGUGUGCCUCAUGAGGAGAUGACUGCGGGUUCGAGUCCCGUUCGGAACG, the yeast fitness is reported as at most 0.5.
GUUCCGUUGGCGUAAUGGUAAGGCGUGUGCCUCAUAAGGAGAACACUGCGGGUUCAGGUCCCGUACGGAACG showed a yeast fitness of 0.529.
Work on GUUCCGUUGGCGUAAUGGUAAGGCGUGUGCCUCCUAAGGAGAAGACUGUGGGUUCGAGUCCCGUACGGAACG yielded a yeast fitness of at most 0.5.
GUUCCGUUGGCGUAAUGGUAAGGCGUGUCACGCCUAAGGAGAAGACUGCGGGUUGGAGUCCCGUACGGAACG gave a yeast fitness of at most 0.5.
For GUUCCGUUGGCGUAAUGGUAAGGCGUGUCCGUCCUAAGGAGAAGACUGCGGGUUCGAGUCCCGUACGGUACG, the yeast fitness was 0.554.
